In paper PMC6874763 (Cell chemical biology, 2019):

Legend:
[1] = test system: myr-Akt/Eµ-Myc lymphomas; experiment: Lymphoma chemosensitization study; type: in vivo, mice; conditions: CMLD012612 0.2 mg/kg IP daily for 5 days + doxorubicin 10 mg/kg on day 2
[2] = test system: NIH/3T3 cells; experiment: Sulforhodamine B; type: cell-based; conditions: read-out: IC50 cytotoxicity against NIH/3T3 cells; 4 day compound exposure
[3] = test system: eIF4A1^em1JP cells
[4] = test system: liver polysomes; experiment: Liver polysome profiling after intraperitoneal delivery; type: in vivo, mice; conditions: 3 h after intraperitoneal injection; 0.5 mg/kg CMLD012612, 0.2 mg/kg CR-1–31-B
[5] = test system: HEK293 cells; experiment: [35S]-methionine labeling; type: cell-based; conditions: 1 h compound exposure; compared with CR-1–31-B and CMLD012073
[6] = target: eIF4A1 (Homo sapiens, UniProt P60842); experiment: Fluorescence polarization; type: binding; conditions: for rank in screen for enhancing eIF4A1:poly r(AG)8 RNA binding: 10 µM rocaglate, >200 rocaglates of BU-CMD collection
Sequence of eIF4A1 (P60842 whole entry, species assumed): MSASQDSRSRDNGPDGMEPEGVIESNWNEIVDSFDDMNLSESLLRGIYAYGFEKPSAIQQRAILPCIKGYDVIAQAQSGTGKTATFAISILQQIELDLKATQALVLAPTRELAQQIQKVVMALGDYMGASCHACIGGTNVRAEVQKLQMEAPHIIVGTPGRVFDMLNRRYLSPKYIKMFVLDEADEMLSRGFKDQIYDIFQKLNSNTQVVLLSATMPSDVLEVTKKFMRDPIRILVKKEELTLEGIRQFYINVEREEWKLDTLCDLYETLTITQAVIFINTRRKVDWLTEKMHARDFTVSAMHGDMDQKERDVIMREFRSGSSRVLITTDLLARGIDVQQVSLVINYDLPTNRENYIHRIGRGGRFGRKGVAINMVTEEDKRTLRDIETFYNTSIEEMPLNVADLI

[7] = test system: cap-dependent translation (FF); experiment: In vitro translation assay in Krebs-2 extracts; type: biochemical; conditions: Krebs-2 extracts programmed with mRNA
Outline: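 Reporter mRNA added at 10 ng/µL final. Incubated with or without compound 60 min at 30 °C; firefly luciferase read. IC50 from 3–5 independent experiments (6 concentration points), nonlinear regression fit.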

[8] = test system: 80S ribosome assembly on (AG)10-FF/HCV/Ren mRNA; experiment: Ribosome binding; type: biochemical, rabbit; conditions: 500 nM compound, 100 nM eIF4A1, RRL, 600 µM cycloheximide
Outline: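 32P-labeled (AG)10-FF/HCV/Ren mRNA preincubated with 100 nM eIF4A1 and 500 nM compound for 10 min at RT. Then added to rabbit reticulocyte lysate with 600 µM cycloheximide and incubated 10 min at 30 °C. Lysate sedimented on 10–30% glycerol gradients (SW40, 39,000 rpm, 3.5 h, 4 °C). Fractions collected and radioactivity measured by scintillation counting.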

[9] = target: eIF4A2 (Homo sapiens, UniProt Q14240); experiment: Fluorescence polarization; type: binding; conditions: 10 µM CR-1–31-B, 10 nM FAM poly r(AG)8, 30 min RT
Sequence of eIF4A2 (Q14240 whole entry, species assumed): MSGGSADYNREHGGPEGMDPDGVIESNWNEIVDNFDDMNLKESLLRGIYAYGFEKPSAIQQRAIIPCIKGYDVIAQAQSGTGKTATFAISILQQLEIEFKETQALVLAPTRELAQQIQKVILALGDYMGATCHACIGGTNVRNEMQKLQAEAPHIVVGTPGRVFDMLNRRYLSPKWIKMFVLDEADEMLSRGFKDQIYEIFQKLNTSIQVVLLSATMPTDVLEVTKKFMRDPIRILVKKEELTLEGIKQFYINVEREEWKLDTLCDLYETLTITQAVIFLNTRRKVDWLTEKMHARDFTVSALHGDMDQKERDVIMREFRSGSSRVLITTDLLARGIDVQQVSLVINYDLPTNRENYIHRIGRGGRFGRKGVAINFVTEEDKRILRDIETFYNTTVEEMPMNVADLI
Outline: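 His6-eIF4A2 expressed in E. coli BL21(DE3), purified by Ni-NTA then Q-Sepharose. Varied eIF4A2 concentrations mixed with 10 nM FAM-poly r(AG)8, plus DMSO vehicle or test compound. Equilibrated 30 min at RT, then polarization read. Change in FP expressed relative to DMSO control; n = 3 ± SEM.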

| Structure (SMILES) | IC50 [2] [nM] | suppression of liver polysomes [4] | rank in screen for enhancing eIF4A1:poly r(AG)8 RNA binding [6] | assembly of the 80S ribosome on the mRNA [8] | also measured |
| --- | --- | --- | --- | --- | --- |
| COc1ccc([C@@]23Oc4cc(OC)cc(OC)c4[C@@]24N=C(C)N[C@@]4(O)[C@H](C(=O)N(C)OC)[C@H]3c2ccccc2)cc1 [CMLD012612] | ~2 | effectively suppressed liver polysomes |  |  | duration of complete tumor loss (tumor-free survival) [1]: 15 to 16 days; synergy with doxorubicin [1]: effectively synergized; cytotoxicity in eIF4A1^em1JP cells versus NIH/3T3 [3]: significantly blunted; resistance of eIF4A^em1jp cells relative to parental NIH/3T3 cells ([3]; 4 day compound exposure): at least 10 fold; inhibition of cellular translation (35S-methionine incorporation) [5]: surpasses those of our previous lead compounds |
| COC(=O)[C@@H]1[C@@H](c2ccccc2)[C@]2(c3ccc(OC)cc3)Oc3cc(OC)cc(OC)c3[C@@]23N=C(C)N[C@@]13O [CMLD012073] | 10 |  | Among the most potent | inhibited assembly of the 80S ribosome | potency at inhibiting cap-dependent translation (FF) relative to CR-1–31-B [7]: ~ 3 fold |
| COc1ccc([C@@]23Oc4cc(OC)cc(OC)c4[C@@]24NC(C)=NC4=C(C=O)[C@H]3c2ccccc2)cc1 [CMLD012607] | 454 |  |  |  |  |
| CONC(=O)[C@H]1[C@@H](O)[C@@]2(O)c3c(OC)cc(OC)cc3O[C@@]2(c2ccc(OC)cc2)[C@@H]1c1ccccc1 [CR-1–31-B] | ~8.5 | effectively suppressed liver polysomes | ranked highly | inhibited assembly of the 80S ribosome | stimulation of eIF4A1 binding to poly rA(GAA)5 ([6]; 500 nM eIF4A1, 30 min, change in FP vs vehicle): preferentially stimulated; binding activity of eIF4A1 to poly r(AG)8 ([6]; 10 µM CR-1–31-B, 10 nM FAM poly r(AG)8, 30 min RT): enhanced; binding activity of eIF4A2 to poly r(AG)8 [9]: enhanced |
| COC(=O)[C@@H]1[C@@H](c2ccccc2)[C@]2(c3ccc(OC)cc3)Oc3cc(OC)cc(OC)c3[C@@]23N=C(C2CC2)N[C@@]13O [CMLD012072] |  |  | Among the most potent |  |  |
| CONC(=O)[C@H]1[C@@H](O)[C@@]2(O)c3c(OC)cc(OC)cc3O[C@@]2(c2ccc(Br)cc2)[C@@H]1c1ccccc1 [SDS-1–0-21] |  |  | ranked highly |  |  |
